The nature of series [1]: Metabolic stability in Sprague-Dawley rat plasma assessed as drug recovery at 0.2 ug/ml by RP-HPLC. Type of series: ADME, cell-free. The following applies: read-out: Stability.
A short description of series [2]: AUC (0 to t) in healthy Sprague-Dawley rat at 500 mg/kg, po administered as single dose. In kind it is ADME, organism-based. The following applies: plasma. Details: dose 500 mg/kg, route oral. The procedure, abridged:
(§1)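 Four rats per group, dosed once by oral gavage at 500 mg/kg, suspended with the aid of 1% CMCNa. Blood (0.5 ml) was taken from the orbital venous plexus at 0.083, 0.25, 0.5, 1, 2, 4 and 8 h. Plasma (200 µl) was extracted with ethyl acetate/chloroform and assayed by isocratic HPLC on an ODS2 column. Parameters came from non-compartmental analysis.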

Series [3] can be described thus: Mean residence time (0 to infinity) in healthy Sprague-Dawley rat at 500 mg/kg, po administered as single dose. On the set-up: dose 500 mg/kg, route oral. The following applies: in vivo. Type of series: ADME, organism-based. Summed up:
as §1

Series [4] is described as follows: Tmax in healthy Sprague-Dawley rat at 500 mg/kg, po administered as single dose. Type of series: ADME, organism-based. On the set-up: dose 500 mg/kg, route oral. The following applies: in vivo. The procedure, abridged: as §1
Series [5] in a line: AUC (0 to infinity) in healthy Sprague-Dawley rat at 500 mg/kg, po administered as single dose. In kind it is ADME, organism-based. On the set-up: dose 500 mg/kg, route oral, time infinity. The following applies: plasma. Summed up: as §1
Series [6] in a line: Hydrolytic stability assessed as compound degradation at 2 mg in sodium dihydrogen phosphate buffered 0.3% sodium carboxymethylcellulose solution at pH 7.4 after 45 hrs by HPLC. Type of series: physicochemical. The following applies: read-out: Activity. Summed up: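 2 mg of sample was vortexed into 1 ml of 0.3% (w/v) CMCNa solution in phosphate buffer at pH 7.4 and kept in the dark at 37 °C. HPLC peak areas were recorded. Degradation = (area at 0 h − area at end time) / area at 0 h × 100%.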

Series [7] is described as follows: Apparent oral clearance in healthy Sprague-Dawley rat at 500 mg/kg, po administered as single dose. Type of series: ADME, organism-based. Details: dose 500 mg/kg, route oral. The following applies: in vivo. Summed up:
as §1

The nature of series [8]: Mean residence time (0 to t) in healthy Sprague-Dawley rat at 500 mg/kg, po administered as single dose. The following applies: in vivo. On the set-up: dose 500 mg/kg, route oral. Type of series: ADME, organism-based. Summed up:
as §1

Series [9] is described as follows: Metabolic stability in Sprague-Dawley rat plasma assessed as drug recovery at 12.8 ug/ml by RP-HPLC. In kind it is ADME, cell-free. The following applies: read-out: Stability.
Series [10] can be described thus: Cmax in healthy Sprague-Dawley rat at 500 mg/kg, po administered as single dose. In kind it is ADME, organism-based. On the set-up: dose 500 mg/kg, route oral. The following applies: in vivo. The procedure, abridged:
as §1

The subject of another series is HeLa. Nature of the series: Cytotoxicity against human HeLa cells after 72 hrs by MTT assay. In kind it is functional, cell-based. The procedure, abridged:
(§2)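 Cells were plated at 5000 per well in 1640 medium with 5% heat-inactivated calf serum and penicillin/streptomycin, at 37 °C and 5% CO2. After 24 h, compounds in DMSO were added at final 100, 33.3, 11.1 and 3.7 µg/ml for 72 h. MTT (5 mg/ml in 0.9% NaCl) was then added for 3 h, the formazan dissolved in DMSO, and absorbance read at 570 nm.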
In general terms: Formazan colour is commonly taken as a measure of viable cells.

A short description of series [11]: Metabolic stability in Sprague-Dawley rat plasma assessed as drug recovery at 3.2 ug/ml by RP-HPLC. In kind it is ADME, cell-free. The following applies: read-out: Stability.
Series [12] in a line: Cytotoxicity against human LS 174T cells after 72 hrs by MTT assay. Type of series: functional, cell-based. The following applies: LS174T. Summed up: as §2
For the next series, the system named is PC-3. Briefly: Cytotoxicity against human PC3 cells after 72 hrs by MTT assay. The following applies: PC-3, 72 h. Type of series: functional, cell-based. Summed up: as §2
Series [13] in a line: Half life in healthy Sprague-Dawley rat at 500 mg/kg, po administered as single dose. In kind it is ADME, organism-based. Details: dose 500 mg/kg, route oral. The following applies: in vivo. The procedure, abridged:
as §1

In the next series the test system is BGC-823. Briefly: Cytotoxicity against human BGC823 cells after 72 hrs by MTT assay. In kind it is functional, cell-based. The following applies: BGC-823, 72 h. Summed up:
as §2

The next series relates to KB (human). Briefly: Cytotoxicity against human KB cells after 72 hrs by MTT assay.
For a further series, the system named is CNE. Briefly: Cytotoxicity against human CNE cells after 72 hrs by MTT assay. Type of series: functional, cell-based. Summed up: as §2
Series [14] in a line: Metabolic stability in Sprague-Dawley rat plasma assessed as drug recovery at 0.8 ug/ml by RP-HPLC. Type of series: ADME, cell-free. The following applies: read-out: Stability.
In series [15] the test system is Blood. Briefly: Drug level in portal blood of patient with cancer at 3.6 g/day by HPLC. Type of series: ADME, tissue-based. The following applies: human, read-out: Drug uptake.
The subject of another series is Liver. Nature of the series: Drug level in liver of patient with cancer at 3.6 g/day by HPLC. In kind it is ADME, tissue-based. The following applies: human, in vivo; read-out: Drug uptake.
A short description of series [16]: Metabolic stability in Sprague-Dawley rat plasma assessed as drug recovery at 0.05 ug/ml by RP-HPLC. In kind it is ADME, cell-free. The following applies: read-out: Stability.
Series [17] in a line: Plasma concentration in healthy Sprague-Dawley rat at 500 mg/kg, po administered as single dose after 2 hrs. On the set-up: dose 500 mg/kg, route oral. The following applies: read-out: Drug uptake. Type of series: ADME, organism-based. The procedure, abridged:
as §1

Series [18] is described as follows: Chemical stability assessed as compound degradation in 0.1 M phosphate buffer at pH 7.2 within 30 mins. Type of series: physicochemical. The following applies: read-out: Activity.
Series [19] deals with Blood. Nature of the series: Drug level in peripheral blood of patient with cancer at 3.6 g/day by HPLC. In kind it is ADME, tissue-based. The following applies: human, read-out: Drug uptake.
Series [20] in a line: Chemical stability assessed as half life in pH 8 buffer containing 10% cyclodextrins. In kind it is physicochemical.
Series [21] is described as follows: Drug level in bile of patient with cancer at 3.6 g/day by HPLC. Type of series: ADME, tissue-based. The following applies: human, in vivo; read-out: Drug uptake.
The subject of a further series is HL-60 (human). Briefly: Cytotoxicity against human HL60 cells after 72 hrs by MTT assay. The following applies: HL-60, 72 h.

The results in this text go back to ChEMBL document CHEMBL1153929, “Exploration and synthesis of curcumin analogues with improved structural stability both in vitro and in vivo as cytotoxic agents” (Bioorg Med Chem, 2009).

Each structure is given as a SMILES string.

As for `O=C(/C=C/c1ccccc1Br)/C=C/c1ccccc1Br`, the remaining at 0.2 ug/ml in series [1] was 96.5%. Moreover, the AUC(0-t) (commonly the area under the concentration-time curve up to a stated or last time point) in series [2] worked out at 12100 ng·h/mL. Also, the MRT inf (usually a mean duration of stay, worked out from the concentration-time curve) in [3] was 4.16 h. Further, in series [4], the Tmax (in general, the time at which the peak concentration occurs) was found to be 0.25 h. For the same compound, the AUC(0-inf) – broadly, total exposure, with the tail of the curve extrapolated – in series [5] came to 14900 ng·h/mL. Besides, the degraded at 45 h in [6] came out at 0%. Further, the CL/F (usually the apparent clearance, not corrected for the fraction that reaches the circulation) in series [7] was 650 mL/min/kg. Besides, the MRT last (commonly a mean duration of stay, worked out from the concentration-time curve) in series [8] was found to be 2.49 h. For the same compound, in series [9], the remaining at 12.8 ug/ml amounted to 95.2%. Also, the concentration in series [10] peaked (Cmax) at 4100 ng/mL. In addition, the IC50 (as a rule, the midpoint of a concentration-inhibition curve) in the series on HeLa amounted to 34.2 µM; in series [12] it was 4 µM; in the series with PC-3, 15.4 µM; with BGC-823 it was 16.1 µM. For the same compound, in series [11], the remaining at 3.2 ug/ml worked out at 97.1%. In addition, the half-life – broadly, how long it takes for the measured level to halve – in series [13] is 2.92 h.

In the case of `O=C(/C=C/c1cccs1)/C=C/c1cccs1`, the degraded at 45 h in series [6] was 0%. For the same compound, the IC50 came to 6.2 µM with HeLa; 123 µM in the series with KB (human); 79.5 µM in [12]; 10.3 µM in the series on PC-3; 154 µM in the series with CNE.

In the case of `COc1cc(/C=C/C(=O)/C=C/c2ccc(O)c(OC)c2)ccc1O`, the remaining at 0.2 ug/ml in series [1] came out at 96.4%. For the same compound, the remaining at 0.8 ug/ml in [14] came out at 98.3%. The same compound had an AUC(0-t) in series [2] of 2960 ng·h/mL. In [3], this compound had an MRT inf of 8.48 h. In [4], the Tmax is 1 h. Also, the AUC(0-inf) in series [5] is 4910 ng·h/mL. The degraded at 45 h in series [6] was found to be 0%. In [7], the CL/F is 2090 mL/min/kg. Moreover, in series [8], the MRT last was determined as 2.96 h. Moreover, the Cmax – broadly, the maximum level reached in the sampled fluid or tissue – in [10] turned out to be 822 ng/mL. For the same compound, in series [11], the remaining at 3.2 ug/ml amounted to 97.6%. The IC50 in [12] worked out at 3.7 µM; in the series with CNE it was 6.8 µM. In series [13], this compound had a half-life of 5.96 h.

As to `COc1cc(/C=C/C(=O)CC(=O)/C=C/c2ccc(O)c(OC)c2)ccc1O` [CURCUMIN], in series [1], the remaining at 0.2 ug/ml was determined as 98.2%. In addition, the AUC(0-t) in [2] stood at 275 ng·h/mL. Also, the MRT inf in [3] is 22.7 h. Also, the Tmax in [4] worked out at 0.5 h. Moreover, the concentration (in the series on Blood [15]; in the series with Liver; with Blood [19]; in series [21]) was 1300 nM throughout. Also, the remaining at 0.05 ug/ml in series [16] came to 97.7%. Further, in [17], the concentration at 2 h came to 40 ng/mL. For the same compound, in series [5], the AUC(0-inf) came out at 672 ng·h/mL. The degraded at 0.5 h in series [18] is 92%. The degraded at 45 h in series [6] is above 64%. For the same compound, in [8], the MRT last is 3.44 h. Besides, the half-life in [20] was 10.5 h; in series [13], 2.41 h. The same compound displayed a Cmax in series [10] of 91 ng/mL. For the same compound, the IC50 in the series with HeLa was 17.5 µM; in the series on KB (human), 35.9 µM; in [12], 6.4 µM; in the series with PC-3, 15 µM; in the series on CNE it was 32.8 µM; in the series with HL-60 (human) it was 11.6 µM. Also, in the series with BGC-823, the IC50 came to 16.7 µM. In addition, the remaining at 3.2 ug/ml in series [11] was determined as 98.7%.

As for `O=C1/C(=C/c2ccc(F)cc2)CCC/C1=C\c1ccc(F)cc1`, in series [6], the degraded at 45 h worked out at 0%. In addition, the IC50 in the series on KB (human) came out at 150 µM; in series [12], 7.4 µM; in the series on CNE it was 77.9 µM; in the series on HL-60 (human) it was 58.1 µM; with BGC-823, 87.3 µM.

Regarding `Cc1ccc(C)c(/C=C/C(=O)/C=C/c2cc(C)ccc2C)c1`, in series [6], the degraded at 45 h was determined as 0%. Besides, the IC50 with HeLa was found to be 6.1 µM; in [12], 103 µM; with PC-3, 5.2 µM; in the series on CNE it was 17.7 µM.

In the case of `O=C1/C(=C/c2ccccc2F)CCC/C1=C\c1ccccc1F`, the degraded at 45 h in series [6] worked out at 0%. Besides, the IC50 with HeLa is 15.5 µM; with KB (human) it was 74.1 µM; in the series on PC-3, 45.8 µM; in the series on CNE, 130 µM.
